Measured values: ChEMBL document CHEMBL1629532, “Design, synthesis, and structure-activity relationships of 3-ethynyl-1H-indazoles as inhibitors of the phosphatidylinositol 3-kinase signaling pathway” (J Med Chem, 2010)
Calls of active or inactive are those of the source. The calls are words filed in the database; no cut-off is given here.

Key:
[1] = molecular target: Mitogen-activated protein kinase kinase kinase kinase 4 (Homo sapiens) (UniProt O95819); assay: Inhibition of MAP4K4 at 10 uM
[2] = molecular target: Phosphatidylinositol 4,5-bisphosphate 3-kinase catalytic subunit gamma isoform (Homo sapiens, UniProt P48736); assay: Inhibition of PI3Kgamma
[3] = molecular target: MAP/microtubule affinity-regulating kinase 4 (Homo sapiens) (UniProt Q96L34); assay: Inhibition of MARK4 at 10 uM
MAP/microtubule affinity-regulating kinase 4 (Homo sapiens), sequence (Q96L34 whole entry): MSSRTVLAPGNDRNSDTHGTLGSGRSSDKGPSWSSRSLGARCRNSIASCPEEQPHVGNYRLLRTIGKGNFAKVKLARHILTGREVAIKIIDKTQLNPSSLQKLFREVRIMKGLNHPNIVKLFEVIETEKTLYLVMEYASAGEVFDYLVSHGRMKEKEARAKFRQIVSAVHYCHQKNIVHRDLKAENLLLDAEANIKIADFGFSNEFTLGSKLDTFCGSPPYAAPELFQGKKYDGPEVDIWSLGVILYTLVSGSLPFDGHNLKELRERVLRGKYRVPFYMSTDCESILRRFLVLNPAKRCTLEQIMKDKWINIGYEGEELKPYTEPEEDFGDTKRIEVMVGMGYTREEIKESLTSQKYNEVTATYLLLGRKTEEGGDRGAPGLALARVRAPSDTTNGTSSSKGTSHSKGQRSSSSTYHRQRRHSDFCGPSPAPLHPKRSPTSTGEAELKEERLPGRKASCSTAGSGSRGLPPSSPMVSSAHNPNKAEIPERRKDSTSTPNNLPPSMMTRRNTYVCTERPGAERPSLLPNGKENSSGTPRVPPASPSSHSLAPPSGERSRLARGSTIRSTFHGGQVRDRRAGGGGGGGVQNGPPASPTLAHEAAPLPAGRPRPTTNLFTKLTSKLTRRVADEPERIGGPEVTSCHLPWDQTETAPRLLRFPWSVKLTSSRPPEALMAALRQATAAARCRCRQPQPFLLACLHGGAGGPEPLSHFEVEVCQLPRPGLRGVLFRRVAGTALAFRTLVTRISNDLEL

[4] = molecular target: RAC-alpha serine/threonine-protein kinase (Homo sapiens) (UniProt P31749); assay: Inhibition of AKT1 by biochemical assay
Liver microsomes = assay: Metabolic stability in rat liver microsomes; assay type: ADME, Microsome
Procedure, shortened: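 Rat liver microsomes (1 mg/ml protein) with 4µM compound in 50mM phosphate pH 7.2. Pre-incubated 5 min at 37.5 °C, then started with 2mM NADPH and run 1 h. Samples taken every 15 min, quenched in methanol with internal standard, analyzed by LC-MS. Duplicate runs alongside two control compounds of known half-life. Half-life reported.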

[5] = molecular target: T1, 3-phosphoinositide-dependent protein kinase 1 (Homo sapiens, UniProt O15530); assay: Inhibition of PDK1 by Z'-LYTE kinase activity assay
T1 sequence (O15530 whole entry): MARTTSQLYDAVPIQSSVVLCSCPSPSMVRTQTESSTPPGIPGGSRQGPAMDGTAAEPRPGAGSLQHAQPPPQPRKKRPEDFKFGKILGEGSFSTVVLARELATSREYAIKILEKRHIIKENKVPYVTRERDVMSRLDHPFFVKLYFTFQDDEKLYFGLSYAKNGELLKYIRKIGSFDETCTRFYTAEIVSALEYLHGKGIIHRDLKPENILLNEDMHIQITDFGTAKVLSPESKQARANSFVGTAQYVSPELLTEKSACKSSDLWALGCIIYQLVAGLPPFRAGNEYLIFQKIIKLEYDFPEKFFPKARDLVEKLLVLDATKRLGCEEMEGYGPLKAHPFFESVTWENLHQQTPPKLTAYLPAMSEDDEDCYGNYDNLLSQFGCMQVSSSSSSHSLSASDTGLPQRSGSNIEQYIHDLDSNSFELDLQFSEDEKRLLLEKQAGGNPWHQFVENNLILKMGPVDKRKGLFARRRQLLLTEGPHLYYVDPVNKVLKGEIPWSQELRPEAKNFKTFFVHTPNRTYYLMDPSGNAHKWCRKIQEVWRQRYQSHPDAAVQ

[6] = molecular target: Receptor-type tyrosine-protein kinase FLT3 (Homo sapiens) (UniProt P36888); assay: Inhibition of FLT3 at 10 uM
[7] = molecular target: NUAK family SNF1-like kinase 1 (Homo sapiens) (UniProt O60285); assay: Inhibition of NUAK1 at 10 uM
[8] = tested on: Leucine-rich repeat serine/threonine-protein kinase 2 (Homo sapiens), Q5S007 [G2019S]; assay: Inhibition of LRKK2 G2019S mutant at 10 uM
Leucine-rich repeat serine/threonine-protein kinase 2 (Homo sapiens), Q5S007 [G2019S], sequence (Q5S007 whole entry G2019S): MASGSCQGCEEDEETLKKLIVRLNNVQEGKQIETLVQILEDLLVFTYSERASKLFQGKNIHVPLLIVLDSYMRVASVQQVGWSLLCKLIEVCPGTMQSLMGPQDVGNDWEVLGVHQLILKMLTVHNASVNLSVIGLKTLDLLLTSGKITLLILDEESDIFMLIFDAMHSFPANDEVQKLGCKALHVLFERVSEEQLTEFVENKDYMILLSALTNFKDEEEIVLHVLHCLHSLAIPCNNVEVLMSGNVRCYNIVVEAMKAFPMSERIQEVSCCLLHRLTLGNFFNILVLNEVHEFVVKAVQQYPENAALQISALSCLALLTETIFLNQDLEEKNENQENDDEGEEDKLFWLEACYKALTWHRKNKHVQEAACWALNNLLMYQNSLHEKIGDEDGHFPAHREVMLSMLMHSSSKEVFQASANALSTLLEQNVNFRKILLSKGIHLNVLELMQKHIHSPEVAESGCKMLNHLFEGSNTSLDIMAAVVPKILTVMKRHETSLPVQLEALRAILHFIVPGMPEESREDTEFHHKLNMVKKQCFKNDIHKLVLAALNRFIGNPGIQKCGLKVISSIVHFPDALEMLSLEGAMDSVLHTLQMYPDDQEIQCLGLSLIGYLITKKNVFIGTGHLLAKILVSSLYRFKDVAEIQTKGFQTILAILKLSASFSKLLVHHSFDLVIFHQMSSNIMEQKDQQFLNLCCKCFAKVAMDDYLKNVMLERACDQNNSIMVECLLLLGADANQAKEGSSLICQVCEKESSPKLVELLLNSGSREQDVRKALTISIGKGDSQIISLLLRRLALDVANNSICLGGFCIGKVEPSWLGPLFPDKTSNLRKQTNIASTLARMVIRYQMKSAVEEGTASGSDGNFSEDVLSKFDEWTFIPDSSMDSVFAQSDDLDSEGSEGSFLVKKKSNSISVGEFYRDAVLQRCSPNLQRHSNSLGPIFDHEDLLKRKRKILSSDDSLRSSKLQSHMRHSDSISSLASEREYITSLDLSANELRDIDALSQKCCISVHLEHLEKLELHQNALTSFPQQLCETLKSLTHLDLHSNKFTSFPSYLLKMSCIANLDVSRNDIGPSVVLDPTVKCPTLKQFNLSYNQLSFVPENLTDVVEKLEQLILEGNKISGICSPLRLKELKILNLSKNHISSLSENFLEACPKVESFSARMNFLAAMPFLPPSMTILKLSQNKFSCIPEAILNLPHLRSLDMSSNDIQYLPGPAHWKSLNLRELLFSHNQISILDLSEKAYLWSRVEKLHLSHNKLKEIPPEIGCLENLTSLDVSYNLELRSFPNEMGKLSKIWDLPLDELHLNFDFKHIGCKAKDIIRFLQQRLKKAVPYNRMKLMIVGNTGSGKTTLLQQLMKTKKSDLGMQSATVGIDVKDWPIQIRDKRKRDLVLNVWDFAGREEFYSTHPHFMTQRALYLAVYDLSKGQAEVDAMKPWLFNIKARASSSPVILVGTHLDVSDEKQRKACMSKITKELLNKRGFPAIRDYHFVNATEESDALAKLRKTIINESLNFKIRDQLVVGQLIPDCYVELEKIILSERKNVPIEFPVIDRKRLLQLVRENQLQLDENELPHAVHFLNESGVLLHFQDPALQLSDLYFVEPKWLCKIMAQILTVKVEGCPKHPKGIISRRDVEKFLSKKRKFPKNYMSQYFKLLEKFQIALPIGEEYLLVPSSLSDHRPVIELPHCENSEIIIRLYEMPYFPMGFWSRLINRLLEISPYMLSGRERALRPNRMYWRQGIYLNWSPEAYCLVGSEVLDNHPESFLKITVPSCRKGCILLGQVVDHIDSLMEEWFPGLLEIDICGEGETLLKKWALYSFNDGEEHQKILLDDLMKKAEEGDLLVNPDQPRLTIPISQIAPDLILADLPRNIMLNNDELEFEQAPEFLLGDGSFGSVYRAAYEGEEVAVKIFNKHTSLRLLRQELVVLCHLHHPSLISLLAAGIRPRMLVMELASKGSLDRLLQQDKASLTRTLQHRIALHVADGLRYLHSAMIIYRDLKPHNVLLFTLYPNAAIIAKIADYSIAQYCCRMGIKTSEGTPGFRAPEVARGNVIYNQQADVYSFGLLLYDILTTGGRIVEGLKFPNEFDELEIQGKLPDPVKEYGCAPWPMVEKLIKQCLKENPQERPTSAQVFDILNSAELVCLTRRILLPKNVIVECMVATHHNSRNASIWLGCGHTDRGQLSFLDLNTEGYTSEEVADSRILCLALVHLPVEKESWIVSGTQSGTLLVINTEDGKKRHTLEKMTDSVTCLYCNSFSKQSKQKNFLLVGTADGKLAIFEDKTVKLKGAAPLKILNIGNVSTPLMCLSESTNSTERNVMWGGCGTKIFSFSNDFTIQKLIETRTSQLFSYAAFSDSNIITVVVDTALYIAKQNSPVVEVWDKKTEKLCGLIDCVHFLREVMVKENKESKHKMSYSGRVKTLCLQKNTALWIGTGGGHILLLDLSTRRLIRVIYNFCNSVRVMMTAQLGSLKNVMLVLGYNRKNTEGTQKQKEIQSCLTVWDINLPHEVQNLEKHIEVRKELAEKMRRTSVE

[9] = molecular target: Interleukin-1 receptor-associated kinase 1 (Homo sapiens) (UniProt P51617); assay: Inhibition of IRAK1 at 10 uM
[10] = molecular target: Maternal embryonic leucine zipper kinase (Homo sapiens) (UniProt Q14680); assay: Inhibition of MELK at 10 uM
[11] = molecular target: Vascular endothelial growth factor receptor 3 (Homo sapiens) (UniProt P35916); assay: Inhibition of FLT4 at 10 uM
[12] = molecular target: Serine/threonine-protein kinase haspin (Homo sapiens) (UniProt Q8TF76); assay: Inhibition of GSG2 at 10 uM
[13] = molecular target: Muscle, skeletal receptor tyrosine-protein kinase (Homo sapiens) (UniProt O15146); assay: Inhibition of MUSK at 10 uM
HeLa = assay: Growth inhibition of human HeLa cells after 72 hrs by ATPlite assay; assay type: functional
Procedure, shortened: (§1)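 Cells seeded at about 3000 per well, grown 24 h, then given fresh medium and test compound in triplicate at 0.5 to 100µM in DMSO (0.5% final). Exposure 72 h at 37 °C, 5% CO₂. Viability measured by ATPlite luminescence and normalized to DMSO-treated controls. GI50 obtained by curve fitting. HeLa cultured in DMEM/10% FBS; MCF7, MDA-MB-231 and PC3 cultured in RPMI+GlutaMAX/10% FBS.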

[14] = tested on: Proto-oncogene tyrosine-protein kinase receptor Ret (Homo sapiens), P07949 [V804L]; assay: Inhibition of RET V804L mutant at 10 uM
U-87MG ATCC = assay: Growth inhibition of human U87 cells grown as spheroids assessed reduction in decrease in spheroid volumes reated consecutively for 6 days by hanging drop method; assay type: functional, cell-based
Procedure, shortened: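 U87 glioblastoma spheroids formed by hanging drop, 200 cells per 20 µl drop, inverted for 5 days in a humidity chamber. Spheroids moved onto 1% low-melt agarose-coated wells. Compound or DMSO added every 24 h for 6 days. Volume (µm³) calculated from length and width measured with an optical micrometer. Four independent experiments.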

[15] = molecular target: Mitogen-activated protein kinase 8 (Homo sapiens) (UniProt P45983); assay: Inhibition of JNK1 at 10 uM
[16] = molecular target: Dual specificity protein kinase CLK2 (Homo sapiens) (UniProt P49760); assay: Inhibition of CLK2 at 10 uM
Dual specificity protein kinase CLK2 (Homo sapiens), sequence (P49760 whole entry, looked up): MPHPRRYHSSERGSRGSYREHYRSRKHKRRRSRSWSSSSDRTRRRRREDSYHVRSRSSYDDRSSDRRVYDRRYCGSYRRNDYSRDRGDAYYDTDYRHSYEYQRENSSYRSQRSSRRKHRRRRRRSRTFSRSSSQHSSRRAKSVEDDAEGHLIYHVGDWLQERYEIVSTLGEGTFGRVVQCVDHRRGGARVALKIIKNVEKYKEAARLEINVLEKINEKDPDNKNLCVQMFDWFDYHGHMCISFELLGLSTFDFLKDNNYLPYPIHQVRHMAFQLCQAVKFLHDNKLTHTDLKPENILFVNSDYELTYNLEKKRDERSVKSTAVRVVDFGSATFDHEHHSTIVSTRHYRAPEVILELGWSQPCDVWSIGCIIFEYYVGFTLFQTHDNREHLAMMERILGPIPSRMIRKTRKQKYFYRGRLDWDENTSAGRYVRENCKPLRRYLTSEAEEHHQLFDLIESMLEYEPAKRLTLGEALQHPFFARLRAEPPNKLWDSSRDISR

[17] = molecular target: Inhibitor of nuclear factor kappa-B kinase subunit alpha (Homo sapiens) (UniProt O15111); assay: Inhibition of IKKalpha at 10 uM
MDA-MB-231 = assay: Growth inhibition of human MDA-MB-231 cells after 72 hrs by ATPlite assay; assay type: functional; settings: MDA-MB-231, 72 h; procedure, shortened: as §1
[18] = molecular target: Tyrosine-protein kinase SYK (Homo sapiens) (UniProt P43405); assay: Inhibition of SYK at 10 uM
[19] = molecular target: Vascular endothelial growth factor receptor 2 (Homo sapiens) (UniProt P35968); assay: Inhibition of KDR at 10 uM
[20] = molecular target: NT-3 growth factor receptor (Homo sapiens) (UniProt Q16288); assay: Inhibition of NTRK3 at 10 uM
[21] = tested on: Platelet-derived growth factor receptor alpha (Homo sapiens), P16234 [V561D]; assay: Inhibition of PDGFRA V561D mutant at 10 uM
[22] = molecular target: Serine/threonine-protein kinase Sgk1 (Homo sapiens) (UniProt O00141); assay: Inhibition of SGK1 at 10 uM
Serine/threonine-protein kinase Sgk1 (Homo sapiens), sequence (O00141 whole entry): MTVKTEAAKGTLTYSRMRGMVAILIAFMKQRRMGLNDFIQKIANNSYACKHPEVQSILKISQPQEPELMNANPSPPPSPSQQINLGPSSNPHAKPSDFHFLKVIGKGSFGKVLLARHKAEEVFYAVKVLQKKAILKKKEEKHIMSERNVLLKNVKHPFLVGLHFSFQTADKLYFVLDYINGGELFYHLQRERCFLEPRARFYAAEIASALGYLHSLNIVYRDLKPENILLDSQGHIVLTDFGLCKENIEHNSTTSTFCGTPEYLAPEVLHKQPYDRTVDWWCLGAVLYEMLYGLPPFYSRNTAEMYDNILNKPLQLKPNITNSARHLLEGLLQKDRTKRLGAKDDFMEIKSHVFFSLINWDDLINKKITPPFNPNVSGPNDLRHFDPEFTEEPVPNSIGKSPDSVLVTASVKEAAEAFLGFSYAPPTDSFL

[23] = Inhibition of DNA-PK at 10 uM
[24] = molecular target: Myosin light chain kinase 2, skeletal/cardiac muscle (Homo sapiens) (UniProt Q9H1R3); assay: Inhibition of MYLK2 at 10 uM
Myosin light chain kinase 2, skeletal/cardiac muscle (Homo sapiens), sequence (Q9H1R3 whole entry): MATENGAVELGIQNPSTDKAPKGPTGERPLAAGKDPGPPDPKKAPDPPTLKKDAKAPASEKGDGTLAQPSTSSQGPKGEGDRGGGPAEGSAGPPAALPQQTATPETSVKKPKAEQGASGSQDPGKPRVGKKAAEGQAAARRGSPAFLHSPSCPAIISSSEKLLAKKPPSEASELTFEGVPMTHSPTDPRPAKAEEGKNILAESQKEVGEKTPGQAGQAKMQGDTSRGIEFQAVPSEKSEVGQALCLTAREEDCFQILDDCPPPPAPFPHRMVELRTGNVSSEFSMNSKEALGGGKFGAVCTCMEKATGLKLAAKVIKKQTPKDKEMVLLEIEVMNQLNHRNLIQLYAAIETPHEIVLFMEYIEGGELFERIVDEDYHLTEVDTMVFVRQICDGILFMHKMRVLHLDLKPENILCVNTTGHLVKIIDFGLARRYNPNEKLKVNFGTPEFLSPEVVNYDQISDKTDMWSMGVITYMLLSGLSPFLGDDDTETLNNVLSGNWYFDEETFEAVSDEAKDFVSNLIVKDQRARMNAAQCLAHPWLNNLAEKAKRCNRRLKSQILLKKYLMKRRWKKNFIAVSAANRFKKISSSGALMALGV

PC-3 = assay: Growth inhibition of human PC3 cells after 72 hrs by ATPlite assay; assay type: functional; settings: PC-3, 72 h; procedure, shortened: as §1
MCF7 = assay: Growth inhibition of human MCF7 cells after 72 hrs by ATPlite assay; assay type: functional; settings: MCF7, 72 h; procedure, shortened: as §1
[25] = tested on: Platelet-derived growth factor receptor alpha (Homo sapiens), P16234 [T674I]; assay: Inhibition of PDGFRA T674I mutant at 10 uM
[26] = molecular target: Misshapen-like kinase 1 (Homo sapiens) (UniProt Q8N4C8); assay: Inhibition of MINK1 at 10 uM

For `C(#Cc1n[nH]c2ccccc12)c1ccncc1`, the inhibition [1] was greater than 50%, the IC50 [2] was 40 µM and the inhibition [3] was greater than 50%. The inhibition [4] was “inactive”, the t1/2 (Liver microsomes) was 35 min and the IC50 [5] was 3.87 µM. The inhibition [6] was greater than 50%, the inhibition [7] was greater than 50% and the inhibition [8] was greater than 50%. It also gave an inhibition [9] greater than 50%, an inhibition [10] greater than 50% and an inhibition [11] greater than 50%. The inhibition [12] was greater than 50%, the inhibition [13] was greater than 50% and the GI50 (HeLa) was 2.53 µM. The inhibition [14] was greater than 50%, the “growth inhibition (GI)” value (U-87MG ATCC) was “Active” and the inhibition [15] was greater than 50%. It also gave an inhibition [16] greater than 50%, an inhibition [17] greater than 50% and a GI50 (MDA-MB-231) of 7.84 µM. For the same compound, the inhibition [18] was greater than 50%, the inhibition [19] was greater than 50% and the inhibition [20] was greater than 50%. For the same compound, the inhibition [21] was greater than 50%, the inhibition [22] was greater than 50% and the inhibition [23] was greater than 50%. For the same compound, the inhibition [24] was greater than 50%, the GI50 (PC-3) was 2.43 µM and the GI50 (MCF7) was 2.58 µM. For the same compound, the inhibition [25] was greater than 50% and the inhibition [26] was greater than 50%.
